Results on four molecules are retold here after ChEMBL document CHEMBL1126218, “N-(5,5-diacetoxypent-1-yl)doxorubicin: a new intensely potent doxorubicin analogue” (J Med Chem, 1992).

The half-life is how long it takes for the measured level to halve. What is called IC50 is the concentration that gives 50% inhibition. Lower therefore signals greater potency in that assay.

Data set [1] can be described thus: Half life period in the absence or presence of pig liver carboxylate esterase at 25 degrees C in aqueous solution of 0.05 M acetate buffer at pH 4.0. In kind it is ADME. To be noted: in vivo. The method in brief: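 Drug at 20 μM in 0.05 M acetate buffer, pH 4.0, no enzyme. Aliquots were taken at set times (about 2–250 h) and the parent drug measured by reverse-phase C-18 HPLC (CH3CN–0.05 N acetate pH 4.0, 2:3). Half-life came from linear least-squares regression of pseudo-first-order loss.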

Data set [2] relates to carboxylate esterase. Put plainly: Half life period in the absence or presence of pig liver carboxylate esterase at 25 degrees C in aqueous solution of C + esterase (5-fold unit equiv). It counts as ADME. The method in brief:
(§1)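 Drug at 20 μM in 0.05 M phosphate buffer, pH 7.4, pre-equilibrated, then given porcine liver carboxylate esterase (200 units/mg) at 2, 5, 10 or 20 units per μmol substrate. At 0.25–60 min samples were vortexed and centrifuged, and the supernatant measured for parent drug by C-18 HPLC. Half-life came from pseudo-first-order least-squares regression.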

Data set [3] is described as follows: Half life period in the absence or presence of pig liver carboxylate esterase at 25 degrees C in aqueous solution of 0.05 M phosphate buffer at pH 7.4. To be noted: 0.05 M phosphate buffer (aqueous solution).
In data set [4] the test system is CHO. Briefly: The compound was tested in vitro for growth inhibition of subline (CHO/DOX) with acquired resistance to doxorubicin. In kind it is functional, cell-based. To be noted: Cricetulus griseus. The method in brief: (§2)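 Exponentially growing CHO cells, or the P-glycoprotein-overexpressing doxorubicin-resistant CHO/DOX subline, were seeded at 1.5 × 10⁴ cells/mL in McCoy's 5A with 10% FCS. They were exposed to at least 7 concentrations (2 × 10⁻¹² to 2 × 10⁻⁵ M) for 6 days at 37 °C. Cells were then formaldehyde-fixed, crystal-violet-stained and counted microscopically. IC50 (50% growth inhibition versus untreated controls) was taken from dose–response curves, mean of duplicates.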

The subject of data set [5] is carboxylate esterase. Put plainly: Half life period in the absence or presence of pig liver carboxylate esterase at 25 degrees C in aqueous solution of C + esterase (2-fold unit equiv). It counts as ADME. The method in brief: as §1
In data set [6] the test system is CHO. Put plainly: The compound was tested in vitro for growth inhibition of Chinese Hamster Ovary(CHO) cells. As to conditions: Cricetulus griseus. In kind it is functional, cell-based. The method in brief:
as §2

The test system of data set [7] is carboxylate esterase. Briefly: Half life period in the absence or presence of pig liver carboxylate esterase at 25 degrees C in aqueous solution of C + esterase (10-fold unit equiv). It counts as ADME. The method in brief:
as §1

Data set [8] has as its system carboxylate esterase. Briefly: Half life period in the absence or presence of pig liver carboxylate esterase at 25 degrees C in aqueous solution of C + esterase (20-fold unit equiv). In kind it is ADME. The method in brief:
as §1

Where “and” joins values, the source holds several entries; their conditions need not be identical. Identical values can stand only once.

Consider `COc1cccc2c1C(=O)c1c(O)c3c(c(O)c1C2=O)CC(O)(C(=O)CO)CC3OC1CC(NCCCCC(OC(C)=O)OC(C)=O)C(O)C(C)O1.Cl` (centres undefined), for which the T1/2 in data set [1] is > 240 h and 97 h. In addition, the half-life is 4 min in data set [2]; 1440 min in data set [3]; 27 min in data set [5]; 1 min in data set [7]; 0.333 min in data set [8]. The IC50 came to 0.7 nM in data set [4] and 0.4 nM in data set [6].

On to `CCCCCNC1CC(OC2CC(O)(C(=O)CO)Cc3c(O)c4c(c(O)c32)C(=O)c2c(OC)cccc2C4=O)OC(C)C1O` (centres undefined), for which the IC50 in data set [4] is 420 nM; in data set [6], 57 nM.

For `COc1cccc2c1C(=O)c1c(O)c3c(c(O)c1C2=O)C[C@@](O)(C(=O)CO)C[C@@H]3O[C@H]1C[C@H](N)[C@H](O)[C@H](C)O1` [DOXORUBICIN], the IC50 in data set [4] was 6000 nM; in data set [6], 60 nM.

Regarding `COc1cccc2c1C(=O)c1c(O)c3c(c(O)c1C2=O)CC(O)(C(=O)CO)CC3OC1CC(NCCCCCOC(C)=O)C(O)C(C)O1` (centres undefined), the concentration for half-maximal inhibition (IC50) is 350 nM in data set [4] and 83 nM in data set [6].
